Measured values of several laboratories.
Each line is one published result; the experiments were not run side by side.
RNMT: mRNA cap guanine-N(7) methyltransferase (RNMT, Homo sapiens, UniProt O43148)
HTR2B: 5-hydroxytryptamine receptor 2B (HTR2B, Homo sapiens, UniProt P41595)
DHFR: Dihydrofolate reductase (DHFR, Homo sapiens, UniProt P00374)

CC(=O)N(CC#Cc1cccc(C(N)=O)c1)C[C@H]1C[C@@H](n2ccc3c(Cl)ncnc32)[C@H](O)[C@@H]1O — Kd (RNMT; binding, MST): > 300000 nM
CCc1oc2c([C@H](CO)N(CC)CC)cccc2c1C — EC50 (Lysophosphatidic acid receptor 1 (LPAR1, Homo sapiens, UniProt Q92633); G protein activation, agonist): 1.2 nM
O=C(c1cc(C2CCNC2)[nH]n1)N1CCC(c2cccc(Cl)c2)C1 (stereo not shown) — IC50 (HTR2B; calcium signal, antagonist): 16500 nM
NC(=O)c1cccc(C#CCN(CC[C@H](N)C(=O)O)C[C@H]2O[C@@H](n3cnc4c(N)ncnc43)[C@H](O)[C@@H]2O)c1 — Kd (RNMT; binding, MST): 35700 nM
Cc1ccc(F)c(O)c1CN1CCN(C2CCCC2O)CC1 (stereo not shown) — IC50 (HTR2B; calcium signal, antagonist): 134 nM
O=C(O)C1=CC(=C(c2ccc(O)c(C(=O)O)c2)c2ccc(O)c(C(=O)O)c2)C=CC1=O — Kd (Guanine nucleotide-binding protein G(i) subunit alpha-3 (GNAI3, Homo sapiens, UniProt P08754); binding, BLI): ~1600 nM
N#C[C@@]12C[C@@H]1[C@@H](n1cnc3c(NC4CCCC4)nc(I)nc31)[C@H](O)[C@@H]2O — Ki (HTR2B; ligand displacement, radioligand): 4.27 nM
Cc1ccc(NC(=S)NN=Cc2ccc(N3CCCCC3)cc2)cc1 — IC50 (DHFR; enzyme activity, inhibitor): 28500 nM
N#C[C@@]12C[C@@H]1[C@@H](n1cnc3c(N[C@@H](C4CCC4)C4CC4)nc(I)nc31)[C@H](O)[C@@H]2O — Kb (5-hydroxytryptamine receptor 2C (HTR2C, Homo sapiens, UniProt P28335); calcium signal, antagonist): 3.39 nM
COc1cccc(NC(=S)NN=Cc2ccc(N3CCCCC3)cc2)c1 — IC50 (DHFR; enzyme activity, inhibitor): 22400 nM
